The values below come from ChEMBL document CHEMBL1123166, “Design and synthesis of 2-(arylamino)-4(3H)-quinazolinones as novel inhibitors of rat lens aldose reductase” (J Med Chem, 1986).

pIC50: −log10 of the molar value.

As a reminder, the pIC50 is the negative decadic logarithm of the IC50, by convention in mol/L. A word on the inhibition: it is the share of the control response that was lost under treatment.

For test [1], the target named is Aldo-keto reductase family 1 member B1 (Rattus norvegicus, UniProt P07943). Nature of the test: Compound was tested for its ability to inhibit crude aldose reductase obtained from rat lens.
Test [2] addresses Aldo-keto reductase family 1 member B1 (Rattus norvegicus) (UniProt P07943). Nature of the test: Compound was tested for its ability to inhibit crude aldose reductase obtained from rat lens at 100 uM concentration. A digest of the protocol:
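Crude enzyme prepared from rat lens. Reaction at pH 6.2 in 0.1 M phosphate buffer with 0.104 mM NADPH and 1.5 mM DL-glyceraldehyde as substrate. NADPH consumption followed at 340 nm against a blank lacking substrate. Percent inhibition from rate versus substrate-only control. IC50 from linear regression of log dose-response using at least three concentrations, three replicates each, for compounds exceeding 50% inhibition at 100 μM.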

Turning to `COc1cc2nc(Nc3ccc(C(=O)O)cc3)[nH]c(=O)c2cc1OC`, the pIC50 in test [1] is 4.47. As for `Oc1nc(Nc2ccccc2)nc2ccccc12`, in test [2], the inhibition turned out to be 5.9%. In test [1], `O=c1[nH]c(Nc2ccc(O)cc2)nc2ccccc12` had a pIC50 of 4.12. `Cc1nc2ccccc2c(=O)n1-c1ccc(C(=O)O)cc1` showed a pIC50 in test [1] of 3.67. As to `COc1cc2nc(Nc3ccccc3)nc(O)c2cc1OC`, the inhibition in test [2] turned out to be 17.4%.

In the case of `COc1cc2nc(NCc3ccccc3)nc(O)c2cc1OC`, the inhibition in test [2] was determined as 22.4%. Same read-out and setting: the same measure for `Oc1nc(NCc2ccccc2)nc2ccccc12`: 3.9%.

`O=C(O)c1ccc(Nc2nc3ccccc3c(=O)[nH]2)cc1` gave a negative-log IC50 (pIC50) in test [1] of 4.30. On the same count and under the same terms, the figure for `O=C(O)c1ccc(Nc2nc3ccccc3c(=O)[nH]2)cc1O` is 4.24. Turning to `O=S(=O)(O)c1ccc(Nc2nc(O)c3ccccc3n2)cc1`, the inhibition in test [2] is 42.6%.
